Measured values taken from ChEMBL document CHEMBL1156265, “Furo[2,3-b]pyridine-based cannabinoid-1 receptor inverse agonists: synthesis and biological evaluation. Part 1” (Bioorg Med Chem Lett, 2010).
Values belong to the compound of their own block, whether it stands above or below them.

Assays:
[1] = target: Cannabinoid receptor 1 (Homo sapiens, UniProt P21554); experiment: Inhibition of human CB1 receptor
[2] = target: Cannabinoid receptor 2 (Homo sapiens, UniProt P34972); experiment: Inhibition of human CB2 receptor
[3] = tested on: Rattus norvegicus; experiment: Reduction of body weight in DIO rat assessed as weight change at 1 mg/kg, po after 18 hrs; format: functional
Procedure, shortened: (§1)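 Acute study in diet-induced obese rats. A single oral dose was given and rats were monitored for 18 h. Food intake suppression and body weight change were measured relative to vehicle-treated controls.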

[4] = Half life in dog; format: ADME, organism-based, Canis lupus familiaris; conditions: in vivo
Procedure, shortened: (§2)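 PK in dog and rhesus macaque. Bioavailability, plasma clearance (mL/min/kg) and terminal half-life derived from plasma drug levels.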

[5] = tested on: Rattus norvegicus; experiment: Suppression of food intake in DIO rat at 1 mg/kg, po relative to control; format: functional; procedure, shortened: as §1
[6] = Drug level in rat brain at 1 mg/kg, iv after 4 hrs; format: ADME, organism-based; design: dose 1 mg/kg, route intravenous; conditions: read-out: Drug uptake
[7] = tested on: Rattus norvegicus; experiment: Reduction of body weight in rat at 1 mg/kg, po after 13 days relative to control; format: functional; design: scale not given: the % may be the effect or the level left
Procedure, shortened: (§3)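 Chronic study in diet-induced obese rats with daily oral dosing at 1 mg/kg (for some compounds 0.1 and 0.3 mg/kg as well). Body weight change and cumulative food intake suppression were measured relative to vehicle. The 14-day study ended 18 h after the day-14 dose; one study ended on day 13.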

[8] = Bioavailability in rat; format: ADME, organism-based; conditions: in vivo
[9] = Half life in rat; format: ADME, organism-based; conditions: in vivo
[10] = Lipophilicity, log D of the compound; format: physicochemical; conditions: HPLC, pH 7.3
[11] = Plasma clearance in rat; format: ADME, organism-based
[12] = tested on: Rattus norvegicus; experiment: Suppression of food intake in DIO rat at 1 mg/kg, po measured 18 hrs post dose on day 14 relative to control
[13] = Drug level in rat plasma at 1 mg/kg, iv after 4 hrs; format: ADME, organism-based; design: dose 1 mg/kg, route intravenous; conditions: read-out: Drug uptake
[14] = tested on: Rattus norvegicus; experiment: Reduction of body weight in DIO rat assessed as weight change at 1 mg/kg, po daily measured 18 hrs post dose on day 14; format: functional; procedure, shortened: as §3
[15] = Ratio of drug level in brain to plasma in rat at 1 mg/kg, iv after 4 hrs; format: ADME, organism-based; design: dose 1 mg/kg, route intravenous
[16] = Bioavailability in dog; format: ADME, organism-based, Canis lupus familiaris; conditions: in vivo; procedure, shortened: as §2
[17] = Plasma clearance in dog; format: ADME, organism-based, Canis lupus familiaris; procedure, shortened: as §2
[18] = tested on: Rattus norvegicus; experiment: Suppression of food intake in DIO rat at 3 mg/kg relative to control; format: functional
[19] = Half life in rat at 3 mg/kg; format: ADME, organism-based; design: dose 3 mg/kg; conditions: in vivo
[20] = Plasma clearance in rhesus monkey; format: ADME, organism-based, Macaca mulatta; procedure, shortened: as §2
[21] = Metabolic stability in human liver microsomes assessed as compound remaining after 60 mins; format: ADME, Microsome; conditions: read-out: Activity
Procedure, shortened: (§4)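 Liver microsomes (monkey, human, rat, dog) were incubated with compound for 60 min. The read-out was percent parent remaining over the incubation time course.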

[22] = Metabolic stability in monkey liver microsomes assessed as compound remaining after 60 mins; format: ADME, Macaca fascicularis, Microsome; conditions: cynomolgus monkey, read-out: Activity; procedure, shortened: as §4
[23] = Half life in rhesus monkey; format: ADME, organism-based, Macaca mulatta; conditions: in vivo; procedure, shortened: as §2
[24] = Stability in phosphate buffer exposed to air assessed as degradation at pH 7.4 after 40 hrs; format: physicochemical; conditions: read-out: Activity
Procedure, shortened: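 The compound was held in aqueous pH 7.4 phosphate buffer exposed to air for 40 h. The read-out was percent of material degraded to other products.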

[25] = Bioavailability in rhesus monkey; format: ADME, organism-based, Macaca mulatta; conditions: in vivo; procedure, shortened: as §2
[26] = Metabolic stability in rat bile assessed as total recovery at 2 mg/kg, iv after 5 days; format: ADME, organism-based; design: dose 2 mg/kg, route intravenous; conditions: in vivo, 120 h
Procedure, shortened: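 Radioactivity was collected in bile and urine for 120 h and expressed as percent of dose recovered.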

Chain of Cannabinoid receptor 1 (P21554 whole entry): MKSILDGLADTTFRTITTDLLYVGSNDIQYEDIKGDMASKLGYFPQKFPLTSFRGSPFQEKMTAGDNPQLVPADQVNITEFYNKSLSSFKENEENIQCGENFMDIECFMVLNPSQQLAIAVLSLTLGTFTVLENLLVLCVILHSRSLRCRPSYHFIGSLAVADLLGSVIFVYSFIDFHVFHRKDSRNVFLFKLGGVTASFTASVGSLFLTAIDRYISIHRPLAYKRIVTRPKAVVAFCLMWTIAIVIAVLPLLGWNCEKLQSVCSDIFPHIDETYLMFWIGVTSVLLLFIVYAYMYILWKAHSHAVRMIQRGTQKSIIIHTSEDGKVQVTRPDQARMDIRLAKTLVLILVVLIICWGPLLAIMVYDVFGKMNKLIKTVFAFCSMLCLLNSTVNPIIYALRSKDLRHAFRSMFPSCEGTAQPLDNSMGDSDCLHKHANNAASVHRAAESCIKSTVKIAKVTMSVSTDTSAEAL
Chain of Cannabinoid receptor 2 (P34972 whole entry): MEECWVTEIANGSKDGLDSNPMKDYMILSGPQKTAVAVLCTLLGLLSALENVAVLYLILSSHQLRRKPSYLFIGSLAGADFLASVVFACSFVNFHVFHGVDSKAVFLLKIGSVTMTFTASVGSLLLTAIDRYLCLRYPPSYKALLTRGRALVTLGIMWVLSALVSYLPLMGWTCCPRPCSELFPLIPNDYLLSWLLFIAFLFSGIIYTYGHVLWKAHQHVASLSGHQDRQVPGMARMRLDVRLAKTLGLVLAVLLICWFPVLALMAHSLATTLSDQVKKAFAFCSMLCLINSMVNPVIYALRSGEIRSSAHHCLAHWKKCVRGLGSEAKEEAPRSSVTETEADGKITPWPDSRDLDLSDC

SMILES: CNCC(=O)Nc1c(C(=O)C(C)(C)C)oc2nc(-c3ccccc3Cl)c(-c3ccc(Cl)cc3)cc12
IC50 [1]: 1.2 nM
IC50 [2]: 3300 nM

SMILES: CCC(=O)c1oc2nc(-c3ccccc3Cl)c(-c3ccc(Cl)cc3)cc2c1N
IC50 [1]: 13 nM
IC50 [2]: 1000 nM

SMILES: CCC(=O)c1oc2nc(-c3ccc(Cl)cc3Cl)c(-c3ccc(Cl)cc3)cc2c1N
IC50 [1]: 17 nM
IC50 [2]: 360 nM

SMILES: CC(C)(C)C(=O)c1oc2nc(-c3ccccc3Cl)c(-c3ccc(Cl)cc3)cc2c1NC(=O)CO
Activity [3]: -6 g
half-life [4]: 660 min
Activity [5]: 24%
concentration at 4 h [6]: 86 nM
Activity [7]: 6%
bioavailability [8]: 32%
half-life [9]: 210 min
logD [10]: 6
clearance [11]: 10 mL/min/kg
Activity [12]: 19%
concentration at 4 h [13]: 49 nM
Activity [14]: -19 g
Kp at 4 h [15]: 1.8
IC50 [1]: 1.2 nM
bioavailability [16]: 42%
clearance [17]: 3 mL/min/kg
IC50 [2]: 3400 nM

SMILES: CC(=O)Nc1c(C(C)=O)c(=O)n(C)c2nc(-c3ccc(Cl)cc3Cl)c(-c3ccc(Cl)cc3)cc12 [NAPHTHYRIDINONE]
Activity [18]: -68%
half-life [19]: > 480 min

SMILES: CC(C)(C)C(=O)c1oc2nc(-c3ccccc3Cl)c(-c3ccc(Cl)cc3)cc2c1N
Activity [3]: -4 g
Activity [5]: 33%
concentration at 4 h [6]: 290 nM
bioavailability [8]: 100%
half-life [9]: 168 min
clearance [11]: 22 mL/min/kg
concentration at 4 h [13]: 130 nM
Kp at 4 h [15]: 2.3
IC50 [1]: 4.3 nM
IC50 [2]: 1900 nM

SMILES: CC(C)C(=O)c1oc2nc(-c3ccccc3Cl)c(-c3ccc(Cl)cc3)cc2c1NC(=O)CO
Activity [3]: -7 g
half-life [4]: 3120 min
Activity [5]: 37%
concentration at 4 h [6]: 150 nM
bioavailability [8]: 38%
half-life [9]: 198 min
clearance [11]: 20 mL/min/kg
concentration at 4 h [13]: 160 nM
Kp at 4 h [15]: 0.94
IC50 [1]: 0.4 nM
bioavailability [16]: 31%
clearance [17]: 4.9 mL/min/kg
IC50 [2]: 5100 nM

SMILES: CC(C)C(=O)c1oc2nc(-c3ccc(Cl)cc3Cl)c(-c3ccc(Cl)cc3)cc2c1N
IC50 [1]: 1.9 nM
IC50 [2]: 640 nM

SMILES: CC(C)C(=O)c1oc2nc(-c3ccccc3Cl)c(-c3ccc(Cl)cc3)cc2c1N
IC50 [1]: 1.7 nM
IC50 [2]: 1300 nM

SMILES: CC(C)(C)C(=O)c1oc2nc(-c3ccc(Cl)cc3Cl)c(-c3ccc(Cl)cc3)cc2c1N
Activity [3]: -5 g
clearance [20]: 29 mL/min/kg
half-life [4]: 474 min
Activity [5]: 53%
concentration at 4 h [6]: 220 nM
remaining at 1 h [21]: 100%
remaining at 1 h [22]: 25%
Activity [7]: 5.3%
bioavailability [8]: 59%
half-life [9]: 252 min
logD [10]: 6.7
clearance [11]: 5.6 mL/min/kg
Activity [12]: 19%
half-life [23]: 144 min
degraded at 40 h [24]: 40%
concentration at 4 h [13]: 220 nM
Activity [14]: -3 g
Kp at 4 h [15]: 1
bioavailability [25]: 11%
Activity [26]: 41%
IC50 [1]: 5.5 nM
bioavailability [16]: 63%
clearance [17]: 7.3 mL/min/kg
IC50 [2]: 440 nM

Now from value to compound:

IC50 [1]: 0.58 nM
IC50 [2]: > 2000 nM
SMILES: CC(=O)Nc1c(C(=O)C(C)(C)C)oc2nc(-c3ccccc3Cl)c(-c3ccc(Cl)cc3)cc12

IC50 [1]: 3.5 nM
IC50 [2]: 440 nM
SMILES: Nc1c(C(=O)c2ccccc2)oc2nc(-c3ccc(Cl)cc3Cl)c(-c3ccc(Cl)cc3)cc12

IC50 [1]: 0.39 nM
IC50 [2]: 1970 nM
SMILES: CN(C)C(=O)Nc1c(C(=O)C(C)(C)C)oc2nc(-c3ccccc3Cl)c(-c3ccc(Cl)cc3)cc12

IC50 [1]: 56 nM
IC50 [2]: 1000 nM
SMILES: CC(=O)c1oc2nc(-c3ccc(Cl)cc3Cl)c(-c3ccc(Cl)cc3)cc2c1N

IC50 [1]: 20 nM
IC50 [2]: 2100 nM
SMILES: CC(C)(O)C(=O)c1oc2nc(-c3ccccc3Cl)c(-c3ccc(Cl)cc3)cc2c1N
